Laboratory results published in ChEMBL document CHEMBL1800074, “Novel quinoxaline derivatives for in vivo imaging of β-amyloid plaques in the brain” (Bioorg Med Chem Lett, 2011).
The source made the active and inactive calls. No cut-off for these calls is given here.

Columns and labels:
[1] = Displacement of [125I]IMPY from amyloid beta (1-42) after 2 hrs by gamma counting
Outline: (§1)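 Competition binding against [125I]IMPY on aggregated Aβ1-42, with inhibition curves built from the test ligand displacing the radioligand.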

[2] = Binding affinity to amyloid beta (1-42) after 2 hrs by gamma counting; outline: as §1
Intestine [3] = assay: Biodistribution in ddY mouse intestine at 37 KBq/100 ul, iv after 2 mins by gamma counting; assay type: ADME, organism-based; details: in vivo
Outline: (§2)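 Normal ddY mice got an iv injection of the 125I-labelled ligand (no carrier added, radiochemical purity >98%). Organs were collected at 2, 30, 60 and 120 min. Activity is given as % injected dose per gram; stomach is given as % injected dose per organ. Values are the average of five mice ± standard deviation.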

Blood [4] = assay: Biodistribution in ddY mouse blood at 37 KBq/100 ul, iv after 120 mins by gamma counting; assay type: ADME, organism-based; details: in vivo, 2 h; outline: as §2
Heart [5] = assay: Biodistribution in ddY mouse heart at 37 KBq/100 ul, iv after 2 mins by gamma counting; assay type: ADME, organism-based; details: in vivo; outline: as §2
Heart [6] = assay: Biodistribution in ddY mouse heart at 37 KBq/100 ul, iv after 30 mins by gamma counting; assay type: ADME, organism-based; details: in vivo, 0.5 h; outline: as §2
Liver [7] = assay: Biodistribution in ddY mouse liver at 37 KBq/100 ul, iv after 2 mins by gamma counting; assay type: ADME, organism-based; details: in vivo; outline: as §2
Liver [8] = assay: Biodistribution in ddY mouse liver at 37 KBq/100 ul, iv after 120 mins by gamma counting; assay type: ADME, organism-based; details: in vivo, 2 h; outline: as §2
Kidney [9] = assay: Biodistribution in ddY mouse kidney at 37 KBq/100 ul, iv after 2 mins by gamma counting; assay type: ADME, organism-based; details: in vivo; outline: as §2
Liver [10] = assay: Biodistribution in ddY mouse liver at 37 KBq/100 ul, iv after 60 mins by gamma counting; assay type: ADME, organism-based; details: in vivo, 1 h; outline: as §2
Blood [11] = assay: Biodistribution in ddY mouse blood at 37 KBq/100 ul, iv after 30 mins by gamma counting; assay type: ADME, organism-based; details: in vivo, 0.5 h; outline: as §2
Spleen [12] = assay: Biodistribution in ddY mouse spleen at 37 KBq/100 ul, iv after 30 mins by gamma counting; assay type: ADME, organism-based; details: in vivo, 0.5 h; outline: as §2
Liver [13] = assay: Biodistribution in ddY mouse liver at 37 KBq/100 ul, iv after 30 mins by gamma counting; assay type: ADME, organism-based; details: in vivo, 0.5 h; outline: as §2
Stomach [14] = assay: Biodistribution in ddY mouse stomach assessed per organ at 37 KBq/100 ul, iv after 60 mins by gamma counting; assay type: ADME, organism-based; details: in vivo, 1 h; outline: as §2
Spleen [15] = assay: Biodistribution in ddY mouse spleen at 37 KBq/100 ul, iv after 60 mins by gamma counting; assay type: ADME, organism-based; details: in vivo, 1 h; outline: as §2
Lung [16] = assay: Biodistribution in ddY mouse lung at 37 KBq/100 ul, iv after 60 mins by gamma counting; assay type: ADME, organism-based; details: in vivo, 1 h; outline: as §2
[17] = Lipophilicity, log D of the compound; assay type: physicochemical; details: octanol/water
Kidney [18] = assay: Biodistribution in ddY mouse kidney at 37 KBq/100 ul, iv after 60 mins by gamma counting; assay type: ADME, organism-based; details: in vivo, 1 h; outline: as §2
Brain [19] = assay: Biodistribution in ddY mouse brain at 37 KBq/100 ul, iv after 2 mins by gamma counting; assay type: ADME, organism-based; details: in vivo; outline: as §2
Brain [20] = assay: Ratio of drug uptake after 2 mins to drug uptake in 120 mins in ddY mouse brain at 37 KBq/100 ul, iv; assay type: ADME, organism-based; details: in vivo
Outline: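 Brain uptake (% injected dose per gram) in normal ddY mice after iv injection of the 125I-labelled ligand. The value is the brain 2 min / brain 120 min ratio, from five mice per time point.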

Lung [21] = assay: Biodistribution in ddY mouse lung at 37 KBq/100 ul, iv after 120 mins by gamma counting; assay type: ADME, organism-based; details: in vivo, 2 h; outline: as §2
Lung [22] = assay: Biodistribution in ddY mouse lung at 37 KBq/100 ul, iv after 2 mins by gamma counting; assay type: ADME, organism-based; details: in vivo; outline: as §2
Blood [23] = assay: Biodistribution in ddY mouse blood at 37 KBq/100 ul, iv after 2 mins by gamma counting; assay type: ADME, organism-based; details: in vivo; outline: as §2
Spleen [24] = assay: Biodistribution in ddY mouse spleen at 37 KBq/100 ul, iv after 120 mins by gamma counting; assay type: ADME, organism-based; details: in vivo, 2 h; outline: as §2
Intestine [25] = assay: Biodistribution in ddY mouse intestine at 37 KBq/100 ul, iv after 120 mins by gamma counting; assay type: ADME, organism-based; details: in vivo, 2 h; outline: as §2
Stomach [26] = assay: Biodistribution in ddY mouse stomach assessed per organ at 37 KBq/100 ul, iv after 30 mins by gamma counting; assay type: ADME, organism-based; details: in vivo, 0.5 h; outline: as §2
Lung [27] = assay: Biodistribution in ddY mouse lung at 37 KBq/100 ul, iv after 30 mins by gamma counting; assay type: ADME, organism-based; details: in vivo, 0.5 h; outline: as §2
Intestine [28] = assay: Biodistribution in ddY mouse intestine at 37 KBq/100 ul, iv after 60 mins by gamma counting; assay type: ADME, organism-based; details: in vivo, 1 h; outline: as §2
Heart [29] = assay: Biodistribution in ddY mouse heart at 37 KBq/100 ul, iv after 60 mins by gamma counting; assay type: ADME, organism-based; details: in vivo, 1 h; outline: as §2
Kidney [30] = assay: Biodistribution in ddY mouse kidney at 37 KBq/100 ul, iv after 30 mins by gamma counting; assay type: ADME, organism-based; details: in vivo, 0.5 h; outline: as §2
Brain [31] = assay: Biodistribution in ddY mouse brain at 37 KBq/100 ul, iv after 30 mins by gamma counting; assay type: ADME, organism-based; details: in vivo, 0.5 h; outline: as §2
Spleen [32] = assay: Biodistribution in ddY mouse spleen at 37 KBq/100 ul, iv after 2 mins by gamma counting; assay type: ADME, organism-based; details: in vivo; outline: as §2
Blood [33] = assay: Biodistribution in ddY mouse blood at 37 KBq/100 ul, iv after 60 mins by gamma counting; assay type: ADME, organism-based; details: in vivo, 1 h; outline: as §2
Brain [34] = assay: Biodistribution in ddY mouse brain at 37 KBq/100 ul, iv after 120 mins by gamma counting; assay type: ADME, organism-based; details: in vivo, 2 h; outline: as §2
Brain [35] = assay: Biodistribution in ddY mouse brain at 37 KBq/100 ul, iv after 60 mins by gamma counting; assay type: ADME, organism-based; details: in vivo, 1 h; outline: as §2
Stomach [36] = assay: Biodistribution in ddY mouse stomach assessed per organ at 37 KBq/100 ul, iv after 2 mins by gamma counting; assay type: ADME, organism-based; details: in vivo; outline: as §2
Heart [37] = assay: Biodistribution in ddY mouse heart at 37 KBq/100 ul, iv after 120 mins by gamma counting; assay type: ADME, organism-based; details: in vivo, 2 h; outline: as §2
Intestine [38] = assay: Biodistribution in ddY mouse intestine at 37 KBq/100 ul, iv after 30 mins by gamma counting; assay type: ADME, organism-based; details: in vivo, 0.5 h; outline: as §2
Stomach [39] = assay: Biodistribution in ddY mouse stomach assessed per organ at 37 KBq/100 ul, iv after 120 mins by gamma counting; assay type: ADME, organism-based; details: in vivo, 2 h; outline: as §2
Kidney [40] = assay: Biodistribution in ddY mouse kidney at 37 KBq/100 ul, iv after 120 mins by gamma counting; assay type: ADME, organism-based; details: in vivo, 2 h; outline: as §2
Mus musculus = species: Mus musculus; assay: Binding affinity to amyloid beta plaque in APP/PS1 transgenic C57BL/6 mouse brain cortex at 185 KBq/100 ul after 1 hr by thioflavin S-fluorescence staining method; assay type: tissue-based; details: C57BL6, tested as the 125I-labelled form
[41] = target: Amyloid-beta precursor protein (Homo sapiens) (UniProt P05067); assay: Binding affinity to amyloid beta (1-42) plaque in brain of patient with Alzheimer's disease at 185 KBq/100ul after 1 hr by immunofluorescence staining method; assay type: tissue-based; details: tested as the 125I-labelled form
Outline: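 In vitro autoradiography with the 125I-labelled ligand on brain sections from an Alzheimer's disease patient. Plaque presence and distribution were confirmed by immunohistochemical staining with a monoclonal Aβ antibody.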

Chain of Amyloid-beta precursor protein (Homo sapiens) (P05067 whole entry): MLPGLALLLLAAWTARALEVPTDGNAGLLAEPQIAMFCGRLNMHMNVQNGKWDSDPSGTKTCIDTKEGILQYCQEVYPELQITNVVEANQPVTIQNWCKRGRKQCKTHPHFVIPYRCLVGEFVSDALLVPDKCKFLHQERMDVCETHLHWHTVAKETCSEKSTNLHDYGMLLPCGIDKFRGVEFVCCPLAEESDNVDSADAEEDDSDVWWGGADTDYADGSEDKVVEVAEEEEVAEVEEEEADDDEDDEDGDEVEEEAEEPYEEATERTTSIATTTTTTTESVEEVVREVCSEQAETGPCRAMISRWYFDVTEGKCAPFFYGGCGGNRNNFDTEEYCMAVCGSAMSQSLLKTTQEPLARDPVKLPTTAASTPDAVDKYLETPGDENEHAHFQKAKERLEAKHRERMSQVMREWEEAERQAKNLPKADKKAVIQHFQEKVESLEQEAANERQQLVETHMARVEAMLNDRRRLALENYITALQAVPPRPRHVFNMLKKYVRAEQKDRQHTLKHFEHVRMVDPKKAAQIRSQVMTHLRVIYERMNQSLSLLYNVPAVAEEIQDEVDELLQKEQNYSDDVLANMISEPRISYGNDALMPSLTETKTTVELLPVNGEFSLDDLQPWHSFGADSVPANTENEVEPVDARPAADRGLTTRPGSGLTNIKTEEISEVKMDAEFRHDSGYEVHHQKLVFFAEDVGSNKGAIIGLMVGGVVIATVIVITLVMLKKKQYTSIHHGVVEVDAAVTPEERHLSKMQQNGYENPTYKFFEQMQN

CN(C)c1ccc(-c2cnc3cc(Br)ccc3n2)cc1
Ki [1]: 2.6 nM

CNc1ccc2cc(-c3ccc(OCCOCCOCCF)cc3)ccc2c1
Ki [1]: 1.6 nM

CN(C)c1ccc(-c2cn3cc([123I])ccc3n2)cc1
Kd [2]: 0.43 nM

CNc1ccc(-c2cnc3cc(I)ccc3n2)cc1
Ki [1]: 7.7 nM

CN(C)c1ccc(-c2cnc3cc([125I])ccc3n2)cc1
Drug uptake (Intestine [3]): 3.43 % ID/g
Drug uptake (Blood [4]): 1.88 % ID/g
Drug uptake (Heart [5]): 14.91 % ID/g
Drug uptake (Heart [6]): 2.53 % ID/g
Drug uptake (Liver [7]): 30.49 % ID/g
Drug uptake (Liver [8]): 7.53 % ID/g
Drug uptake (Kidney [9]): 19.67 % ID/g
Drug uptake (Liver [10]): 12.5 % ID/g
Drug uptake (Blood [11]): 2.88 % ID/g
Drug uptake (Spleen [12]): 2.82 % ID/g
Drug uptake (Liver [13]): 15.73 % ID/g
Drug uptake (Stomach [14]): 5.39 %ID
Drug uptake (Spleen [15]): 2.22 % ID/g
Drug uptake (Lung [16]): 3.53 % ID/g
logD [17]: 4.02
Drug uptake (Kidney [18]): 6.68 % ID/g
Drug uptake (Brain [19]): 6.03 % ID/g
Ratio (Brain [20]): 5.38
Drug uptake (Lung [21]): 1.95 % ID/g
Drug uptake (Lung [22]): 14.53 % ID/g
Drug uptake (Blood [23]): 4.71 % ID/g
Drug uptake (Spleen [24]): 1.17 % ID/g
Drug uptake (Intestine [25]): 16.93 % ID/g
Drug uptake (Stomach [26]): 3.28 %ID
Drug uptake (Lung [27]): 3.99 % ID/g
Drug uptake (Intestine [28]): 22.5 % ID/g
Drug uptake (Heart [29]): 2.17 % ID/g
Drug uptake (Kidney [30]): 8.76 % ID/g
Drug uptake (Brain [31]): 5.21 % ID/g
Drug uptake (Spleen [32]): 5.69 % ID/g
Drug uptake (Blood [33]): 2.98 % ID/g
Drug uptake (Brain [34]): 1.12 % ID/g
Drug uptake (Brain [35]): 2.91 % ID/g
Drug uptake (Stomach [36]): 2.06 %ID
Drug uptake (Heart [37]): 1.22 % ID/g
Drug uptake (Intestine [38]): 18.62 % ID/g
Drug uptake (Stomach [39]): 8.62 %ID
Drug uptake (Kidney [40]): 3.96 % ID/g

Nc1ccc(-c2cnc3cc(I)ccc3n2)cc1
Ki [1]: 10.7 nM

CNc1ccc(-c2ccc3cc(OCCOCCOCCF)ccc3c2)cc1
Ki [1]: 3 nM

CN(C)c1ccc(-c2cnc3cc(I)ccc3n2)cc1
Activity (Mus musculus): Active
Activity [41]: Active
Ki [1]: 4.1 nM
